Compound activity from PubChem BioAssay.
Most compounds without a hit are left out; they make up all but 0.94% or so of the library.
PKA-R1A act = activators of PKA-R1A holoenzyme, primary screen, biochemical, fluorescence polarization, Cy5-IP20, bovine R1A, mouse PKAc; cAMP-dependent protein kinase type I-alpha regulatory subunit (Bos taurus) + …; PKA-R1A dissociation; scaled: DMSO 0%, 113 µM cGMP 100%; activation, % at 11.4 µM; hit rate 0.083% among 340,000; AID 504707, 2011;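 active = percent activation above the mean of all tested compounds plus 3 SD, cut at about 19% in these data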;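 also: higher means more PKAc released from R1A so a rise in polarization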
UCH37 DUB inh = inhibitors of human UCH37 deubiquitinase, primary screen, biochemical, Ub-AMC cleavage, fluorescence; Ubiquitin carboxyl-terminal hydrolase isozyme L5 (Homo sapiens), Q9Y5K5; purified proteasome/UCH37; inhibition, % (no concentration beside the values); hit rate 0.33% among 330,000;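 active = mean inhibition over replicate wells above about 20%, limit read from the data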;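 also: 0% = compound-free wells with enzyme and 100% = wells lacking proteasome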
Target sequence (Q9Y5K5 whole entry, looked up): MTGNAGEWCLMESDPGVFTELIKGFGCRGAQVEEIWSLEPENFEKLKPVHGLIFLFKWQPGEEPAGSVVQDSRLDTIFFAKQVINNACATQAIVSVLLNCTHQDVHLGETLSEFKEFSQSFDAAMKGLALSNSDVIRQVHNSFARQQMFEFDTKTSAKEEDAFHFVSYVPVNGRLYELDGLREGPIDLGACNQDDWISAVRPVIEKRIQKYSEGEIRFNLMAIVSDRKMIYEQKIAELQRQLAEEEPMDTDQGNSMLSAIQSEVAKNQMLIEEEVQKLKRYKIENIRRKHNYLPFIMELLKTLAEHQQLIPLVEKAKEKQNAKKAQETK
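Schedule: 30 min plus 25 min, room temperature / Material: human UCH37 within purified proteasomes / Technique: AMC fluorescence intensity at 355/460 nm / Buffer or medium: pH 7.4 Tris-HCl (50 mM) with ovalbumin, ATP-MgCl2, DTT / Controls: wells without proteasome as full block, compound-free enzyme plus substrate as uninhibited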
PKA-R2B act = activators of PKA-R2B holoenzyme, primary screen, biochemical, fluorescence polarization, Cy5-IP20, human; PKA-R2B holoenzyme dissociation; R2B truncated from residue 108, S112A mutant; 0% DMSO only, 100% 113 µM cGMP; hit rate 0.079% among 340,000; cAMP-dependent protein kinase catalytic subunit beta (Homo sapiens) + cAMP-dependent …; activation, % at 11.4 µM; AID 504700, 2011;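 active = activation above a cutoff set at the mean over all compounds plus 3 SD, cut at about 18% in these data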;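 also: higher means more holoenzyme dissociation and a rise in polarization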
Fh CTSL1 inh = Fasciola hepatica cathepsin L1 inhibitors, primary screen, counter-screen for PFM18AAP inhibitor project, biochemical, QFRET, fluorogenic peptide substrate. hit rate 0.49% among 300,000. AID 1906, 2009. inhibition, % at 5.96 µM. recombinant F. hepatica cathepsin L1, Z-Leu-Arg-MCA fluorescence;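 active = inhibition above the mean of all tested compounds plus 3 SD, set per screening campaign, cut at about 17% in these data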;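 also: 0% = plate median of test compound wells and 100% = 1 µM Z-Phe-Ala-diazomethylketone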
aDG glyco act = activators of alpha-DG glycosylation, primary screen, uHTS, Pro5-aDG cells, AlphaScreen; alpha-DG glycosylation AlphaScreen (IIH6); 0% Pro5, 100% B10-LARGE cell signal; activation, % at 10 µM; hit rate 0.22% among 360,000; AID 624168, 2012;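 active = activation of at least 8% versus controls, or a plate z-score of at least 8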;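 also: Pro5 are CHO cells carrying HIG-tagged alpha-DG that lacks glycosylation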
Active calls of the source: *; · = not tested or not shown.

SMILES | PKA-R1A act | UCH37 DUB inh | PKA-R2B act | Fh CTSL1 inh | aDG glyco act
CC(C)[C@H](N)C(=O)NC[C@H](CC(=O)NCC1CCC(C(=O)O)CC1)c1ccc(Cl)cc1 (some centres undefined) | · | 2 | · | · | ·
O=C(CCl)Nc1cn(-c2ccccc2)nc1-c1ccc(F)cc1 | -3 | 4 | -3 | 77* | 0
COc1ccc(/C=N/Nc2nncc3ccccc23)cc1 | -4 | · | -12 | 52* | 0
C/C(=C/c1oc2ccc(O)cc2c1[N+](=O)[O-])N(C)C | -1 | 9 | 0 | -1 | 0
Cc1ccc(N2CCN(C(=O)CN3C(=O)c4ccccc4C3=O)CC2)cc1 | -3 | 0 | -9 | 21* | 0
O=C(COc1ccc(Br)cc1)Nc1ccccc1N1CCCC1 | 4 | 28* | 12 | -2 | 0
CC(=NNS(=O)(=O)c1ccc([N+](=O)[O-])cc1)c1ccc2c(c1)OCO2 | · | 2 | · | · | ·
O=C(COC(=O)C1CC(=O)N(c2ccc3c(c2)OCCO3)C1)NC1CCCc2ccccc21 (centres undefined) | 0 | 22* | -9 | -29 | 0
CN(N=Cc1ccc(Cl)cc1)c1ncc(Cl)cc1C(F)(F)F | · | 7 | · | · | ·
CC(C)(C)S(=O)(=O)c1cnc(-c2cnccn2)nc1N | · | 0 | · | 0 | 0
Cc1[nH]c2ccccc2c1C=NNC(=O)c1cccs1 | · | 5 | · | · | ·
O=C(NN=Cc1ccc(N2CCCC2)c([N+](=O)[O-])c1)c1cccnc1 | · | 21* | · | · | ·
CCN=C1S/C(=C/c2ccc(-c3ccc(F)cc3)o2)C(=O)N1CC | -1 | -41 | 1 | 18* | 0
C=CCNC(=S)NNC(=O)C(CCCC)CC(C)O (centres undefined) | -3 | 2 | 0 | -1 | 5
Nc1cccc2c1C(=O)N(Cc1cccc(Cl)c1)C2=O | 5 | -95 | -5 | 3 | 0
Cc1c(N2C(=O)/C(=C3/C(=O)N(C)c4ccccc43)SC2=S)c(=O)n(-c2ccccc2)n1C | -15 | 5 | -11 | 3 | 0
COC(=O)CCC(=O)OC1(C)C(=O)C=C2C=C(C3CC3)N(C3CC3)C=C2C1=O (centres undefined) | -7 | 2 | -8 | 2 | 0
O=C(CNC(=O)c1cccc(F)c1)OCc1cc(=O)n2cc(Br)ccc2n1 | 8 | -12 | 7 | 17* | 0
O=c1[nH]cn[nH]1 | 3 | 3 | 4 | 19* | 3
CC(CC(C)C)=NNC(=O)Nc1ccccc1 | · | 2 | · | · | ·
CC(C)(C)OC(=O)N1CCC(C(=O)N[C@@H](Cc2ccccc2)C(=O)O)(c2ccccc2)CC1 | -4 | 0 | -2 | 5 | 0
COCCCn1c(=O)c2ccccc2n(CC(=O)NCCC2=CCCCC2)c1=O | -9 | 5 | 1 | -1 | 0
O=CN1CCN(C(=O)c2ccc(-c3nc4ccccc4s3)s2)CC1 | -5 | · | 3 | 26* | 1
O=C(COc1ccc2c3c(c(=O)oc2c1)CCC3)NCc1ccccn1 | -6 | -20 | 8 | -1 | 0
N#C/C(=C(/O)CON=Cc1ccccc1Cl)c1nc2ccccc2[nH]1 | · | 0 | · | · | ·
SMILES | PKA-R1A act | UCH37 DUB inh | PKA-R2B act | Fh CTSL1 inh | aDG glyco act
Cc1ccc(C(=O)c2c(C)oc3c2C(=O)C(=O)c2ccccc2-3)cc1 | -6 | 42* | -16 | -6 | -1
CN1CCN(c2ccc(-c3cccc(NC(=O)COc4ccc(Cl)cc4Cl)c3)nn2)CC1 | 3 | 9 | -6 | -2 | 5.2*
C=CCN(CC=C)Cc1c(C)[nH]c2c(C)c(C)ccc2c1=O | 4 | 3 | -3 | 7 | 0
CC(C)C[C@H](NC(=O)OC(C)(C)C)c1nnc(SCC(=O)Nc2ccc(Br)cc2)o1 | -1 | -1 | -4 | 99* | 0
COc1ccc(-n2nc(C(=O)N3CCC(N4CCCCC4)CC3)c3c4ccccc4n(C)c3c2=O)cc1 | 1 | -1 | 1 | 19* | 0
O=S(=O)(O)c1cc(O)c2c(O)c(N=Nc3cc(Cl)ccc3O)c(S(=O)(=O)O)cc2c1 | 1 | 34* | 0 | 2 | 0
